Data as given in paper PMC8604211 (Clinical and Translational Science, 2021).
“And” between values parts separate entries of the source, which are not always exact repeats. Equal values may be shown once. Read-outs that look alike come from different tables or passages of the source. One block for each molecule: values may come before it.

Tests used:
[1] = target: P-gp (Homo sapiens, UniProt P08183); assay: P-gp bidirectional transport assay in human Caco-2 cell monolayers; format: in vitro ADME; conditions: Caco-2, pH 7.4
Sequence of P-gp (P08183 whole entry): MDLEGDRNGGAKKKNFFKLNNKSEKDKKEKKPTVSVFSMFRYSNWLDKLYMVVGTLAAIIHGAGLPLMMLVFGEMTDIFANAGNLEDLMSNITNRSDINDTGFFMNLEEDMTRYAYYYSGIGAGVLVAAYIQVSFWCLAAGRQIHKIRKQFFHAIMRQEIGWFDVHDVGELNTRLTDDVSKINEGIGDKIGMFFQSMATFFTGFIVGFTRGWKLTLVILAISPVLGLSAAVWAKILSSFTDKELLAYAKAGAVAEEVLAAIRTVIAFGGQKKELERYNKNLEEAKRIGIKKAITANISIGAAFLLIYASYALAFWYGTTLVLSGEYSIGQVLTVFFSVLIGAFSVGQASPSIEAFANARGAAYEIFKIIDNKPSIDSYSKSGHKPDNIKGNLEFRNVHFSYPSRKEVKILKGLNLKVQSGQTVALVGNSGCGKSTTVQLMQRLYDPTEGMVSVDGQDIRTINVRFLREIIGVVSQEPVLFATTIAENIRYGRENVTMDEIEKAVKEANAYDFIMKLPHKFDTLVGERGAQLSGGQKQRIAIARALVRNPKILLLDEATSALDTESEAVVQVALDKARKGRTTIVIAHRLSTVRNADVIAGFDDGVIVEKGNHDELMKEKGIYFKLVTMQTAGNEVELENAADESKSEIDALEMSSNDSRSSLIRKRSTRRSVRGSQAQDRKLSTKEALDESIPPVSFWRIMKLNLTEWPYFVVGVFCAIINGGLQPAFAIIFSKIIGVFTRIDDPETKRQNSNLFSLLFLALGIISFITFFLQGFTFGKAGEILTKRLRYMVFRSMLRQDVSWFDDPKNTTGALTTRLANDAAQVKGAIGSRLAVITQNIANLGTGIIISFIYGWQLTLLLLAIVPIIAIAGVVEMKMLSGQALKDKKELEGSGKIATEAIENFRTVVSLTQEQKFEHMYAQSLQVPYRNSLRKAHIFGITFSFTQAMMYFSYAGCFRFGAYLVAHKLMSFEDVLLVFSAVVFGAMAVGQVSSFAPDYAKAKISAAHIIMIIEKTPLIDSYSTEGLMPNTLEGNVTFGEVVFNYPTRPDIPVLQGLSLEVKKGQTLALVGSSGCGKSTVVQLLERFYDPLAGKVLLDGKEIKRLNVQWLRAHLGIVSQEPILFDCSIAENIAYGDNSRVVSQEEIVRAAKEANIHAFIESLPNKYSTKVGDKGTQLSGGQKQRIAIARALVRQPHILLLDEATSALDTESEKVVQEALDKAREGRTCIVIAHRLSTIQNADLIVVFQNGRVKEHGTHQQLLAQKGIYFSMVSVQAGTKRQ

[2] = Clinical DDI study U107; format: in vivo, human
[3] = Milademetan PBPK model; parameters: species or system human
Summary of the method: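 Minimal PBPK model with one adjusting compartment and ADAM absorption that includes intestinal P-gp; renal and biliary clearance set to zero. Vss, kin, kout, Vsac and oral clearance fitted to healthy-subject plasma data after a single fasted 100 mg oral dose.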

[4] = target: T1, CYP3A4 (Homo sapiens, UniProt P08684); assay: Incubation of [14C]milademetan with recombinant human CYP3A4; format: in vitro ADME; conditions: [14C]milademetan 1 µM, 60 min, unpublished in-house data
Target sequence in this assay (P08684 whole entry): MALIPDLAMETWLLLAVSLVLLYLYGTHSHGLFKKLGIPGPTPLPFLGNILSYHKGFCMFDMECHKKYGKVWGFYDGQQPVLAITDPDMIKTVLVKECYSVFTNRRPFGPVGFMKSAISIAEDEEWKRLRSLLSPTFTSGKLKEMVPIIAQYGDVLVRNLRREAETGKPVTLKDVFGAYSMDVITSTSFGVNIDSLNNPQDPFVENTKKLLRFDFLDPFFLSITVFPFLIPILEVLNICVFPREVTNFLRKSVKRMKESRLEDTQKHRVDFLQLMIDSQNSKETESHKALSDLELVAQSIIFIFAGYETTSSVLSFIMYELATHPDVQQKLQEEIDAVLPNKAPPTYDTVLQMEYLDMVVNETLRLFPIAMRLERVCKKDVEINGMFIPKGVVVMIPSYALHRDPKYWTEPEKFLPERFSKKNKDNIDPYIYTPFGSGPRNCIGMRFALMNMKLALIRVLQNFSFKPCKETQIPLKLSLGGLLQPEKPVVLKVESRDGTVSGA

[5] = target: CYP3A5 (Homo sapiens, UniProt P20815); assay: Incubation of [14C]milademetan with recombinant human CYP3A5; format: in vitro ADME; conditions: [14C]milademetan 1 µM, 60 min, unpublished in-house data
Sequence of CYP3A5 (P20815 whole entry): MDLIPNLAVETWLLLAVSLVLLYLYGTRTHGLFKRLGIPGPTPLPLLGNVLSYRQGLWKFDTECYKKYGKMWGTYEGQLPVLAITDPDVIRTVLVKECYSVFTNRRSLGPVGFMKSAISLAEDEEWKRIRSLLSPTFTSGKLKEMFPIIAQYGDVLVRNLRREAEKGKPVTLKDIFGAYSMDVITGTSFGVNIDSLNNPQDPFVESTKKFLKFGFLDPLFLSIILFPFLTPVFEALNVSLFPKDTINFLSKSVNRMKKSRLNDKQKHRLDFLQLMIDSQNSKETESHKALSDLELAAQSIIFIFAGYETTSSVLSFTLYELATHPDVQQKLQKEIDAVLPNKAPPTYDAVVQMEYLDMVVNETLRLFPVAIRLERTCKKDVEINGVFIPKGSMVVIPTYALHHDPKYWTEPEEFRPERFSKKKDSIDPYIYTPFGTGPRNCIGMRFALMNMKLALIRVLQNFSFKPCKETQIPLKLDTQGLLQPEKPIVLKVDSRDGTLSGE

[6] = target: T1, CYP3A4; assay: CYP3A inhibition; format: in vitro ADME; conditions: pooled human hepatic microsomes, probe midazolam
Target sequence in this assay (P08684 2-503): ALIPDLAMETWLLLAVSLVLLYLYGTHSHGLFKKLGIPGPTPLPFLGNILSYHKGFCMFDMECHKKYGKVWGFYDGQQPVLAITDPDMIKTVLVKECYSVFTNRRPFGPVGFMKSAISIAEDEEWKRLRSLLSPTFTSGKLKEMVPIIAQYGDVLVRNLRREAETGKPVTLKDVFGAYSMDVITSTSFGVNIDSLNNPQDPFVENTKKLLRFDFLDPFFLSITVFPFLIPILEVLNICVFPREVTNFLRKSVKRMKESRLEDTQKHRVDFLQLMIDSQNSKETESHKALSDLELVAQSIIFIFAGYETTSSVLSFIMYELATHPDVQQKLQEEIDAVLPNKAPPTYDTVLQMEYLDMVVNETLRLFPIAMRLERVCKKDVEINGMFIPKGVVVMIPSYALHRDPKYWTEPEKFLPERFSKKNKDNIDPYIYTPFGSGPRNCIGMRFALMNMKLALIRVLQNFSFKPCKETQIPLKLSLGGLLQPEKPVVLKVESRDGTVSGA

[7] = Rat ADME study with [14C]milademetan; format: in vivo; conditions: single oral [14C]milademetan 30 mg/kg
[8] = Clinical food effect study; format: in vivo, human; conditions: high-calorie, high-fat meal vs fasted state; unpublished in-house data
[9] = Plasma protein unbound fraction measured in vitro; format: in vitro ADME
[10] = ref NCT01877382, cited from earlier work; for maximum tolerated dose: advanced solid tumors or lymphomas
[11] = Optimized by fitting clinical data (U107), milademetan alone, fasted
[12] = bile duct–cannulated rats, up to 48 h

Papp [1]: 43 ×10⁻⁶ cm/s
Compound: CC(C)NCC(O)COc1cccc2ccccc12 (stereo not drawn) [Propranolol, reference compound]

Compound: CC1(C)CCC2(CC1)N[C@@H](C(=O)N[C@@H]1CC[C@@H](C(N)=O)OC1)[C@H](c1ccnc(Cl)c1F)[C@]21C(=O)Nc2cc(Cl)ccc21 [milademetan]
CL/F ([2]; 100 mg alone, fasted (sequence AB, treatment A), geometric mean (CV%)): 6.8 L/h and 6.80 L/h and 6.80 (33.5) L/h | CL/F ([2]; 100 mg with itraconazole (treatment B), geometric mean (CV%)): 3.13 L/h and 3.13 (35.4) L/h | CL/F ([2]; 100 mg with posaconazole (treatment C), geometric mean (CV%)): 2.91 L/h and 2.91 (25.5) L/h | AUC(0-t) ([2]; human, plasma, oral, 100 mg, AUClast, 100 mg alone, 2 h following a full meal (sequence AC, treatment A), geometric mean (CV%)): 13500 ng·h/mL | Cmax ([2]; human, plasma, oral, 100 mg, Cmax, 100 mg alone, 2 h following a full meal (sequence AC, treatment A), geometric mean (CV%)): 675 ng/mL | Tmax ([2]; human, plasma, oral, 100 mg, Tmax, 100 mg alone, 2 h following a full meal (sequence AC, treatment A), median (minimum–maximum)): 3.03 h | Vd/F ([2]; human, plasma, oral, 100 mg, Vz/F, 100 mg alone, 2 h following a full meal (sequence AC, treatment A), geometric mean (CV%)): 223 L | half-life ([2]; human, plasma, oral, 100 mg, t1/2, 100 mg alone, 2 h following a full meal (sequence AC, treatment A), arithmetic mean (SD)): 21.3 h | Vsac (volume of single adjusting compartment) [3, 11]: 0.5 L/kg | kin (first-order rate constant to single adjusting compartment) [3, 11]: 0.07 h⁻¹ | kout (first-order rate constant from single adjusting compartment) [3, 11]: 0.07 h⁻¹ | CLint,CYP3A4 (CYP3A4-specific intrinsic clearance) ([3]; Optimized by fitting clinical data (U107), milademetan and itraconazole sequence): 0.459 µL/min/pmol of isoform | oral clearance (CLpo), optimized ([3]; fitted to period one of sequence AB (alone, fasted), U107): 8.5 L/h | microsomal CLint ([3]; human): 40.2 µL/min/mg | fmCYP3A4 (fraction metabolized by CYP3A4) ([3]; optimized to recover observed AUCR and CmaxR of sequence AB (itraconazole)): 0.58 | remaining parent [4]: 61 % of the total radioactivity | remaining parent [5]: 84 % of the total radioactivity | Papp at 120 min [1]: 17 ×10⁻⁶ cm/s | KI (inactivation) [6]: 60.5 µM | Ki [6]: 4.2 µM | biliary excretion of radioactivity [7, 12]: 20.4 ± 1.8 % of the dose | radioactivity recovered in feces [7, 12]: 75.1 ± 3.3 % of the dose | radioactivity recovered in feces ([7]; noncannulated rats, after 168 hours): 94.2 ± 0.7% | reduction of exposure (AUC) with food [8]: 24% | fraction unbound [9]: 0.02 | accumulation at steady-state ([10]; 120 mg q.d. 21/28, after 18–21 days of continuous dosing): 1.8 fold | dose proportionality of systemic exposure ([10]; dose range 15–340 mg): dose‐proportional increase in systemic drug exposure | maximum tolerated dose ([10]; q.d. 3/14 × 2 schedule): 260 mg | maximum tolerated dose ([10]; q.d. 21/28 schedule): 160 mg
